For test [1], the system named is Candida albicans. The experiment in a line: Antifungal activity against Candida albicans by XTT assay. It is filed as functional, organism-based. For orientation: Tetrazolium dyes change colour on reduction, which living cells bring about.
The nature of test [2]: Cytotoxicity against human BC1 cells by sulforhodamine B assay. It is filed as functional, cell-based. The method, boiled down:
(§1)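 Cell lines used were KB (human oral epidermoid carcinoma), BC (human breast cancer), NCI-H187 (human small cell lung cancer) and Vero (African green monkey kidney fibroblasts). Cytotoxicity was read colorimetrically by the Skehan method, with ellipticine as the reference substance.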

In test [3] the test system is Mycobacterium tuberculosis. The test is described as follows: Antimicrobial activity against Mycobacterium tuberculosis H37Ra by microplate alamar blue assay. It is filed as functional, organism-based. (In general: Alamar Blue is a resazurin reagent that responds to reducing activity.)
Test [4] relates to Plasmodium falciparum. The test is described as follows: Antiplasmodial activity against multidrug-resistant Plasmodium falciparum K1. It is filed as functional, organism-based. The method, boiled down: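 Parasites kept in continuous in vitro culture (Trager–Jensen method); activity assessed by a microculture radioisotope technique.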
In test [5] the test system is Vero. The test is described as follows: Cytotoxicity against african green monkey Vero cells by sulforhodamine B assay. It is filed as cell-based. The settings on record: Chlorocebus sabaeus. The method, boiled down:
as §1

The test system of test [6] is KB. The experiment in a line: Cytotoxicity against human KB cells by sulforhodamine B assay. The test is classed as functional, cell-based. An outline of the steps:
as §1
(In general: Sulforhodamine B stains cellular protein and so reports cell mass.)

Test [7] has as its system NCI-H187. The experiment in a line: Cytotoxicity against human NCI-H187 cells by sulforhodamine B assay. The test is classed as functional, cell-based. An outline of the steps: as §1

Converted amounts (≈) assume the structure as drawn. Bounds are passed on as bounds.

The term IC50 denotes the point on the concentration scale where inhibition reaches its midpoint. A word on the MIC: it is the smallest concentration in the dilution series that meets the test's criterion for growth inhibition. Turning to `C/C(C=O)=C\CCC1(C)C=Cc2cc(O)ccc2O1` (stereo not drawn) [ELAEAGIN], the half-maximal inhibitory concentration (IC50) was above 20 µg/mL in test [1]; above 20 µg/mL in test [2]; 3.6 µg/mL (≈ 13.9 µM) in test [4]; 20 µg/mL (≈ 77.4 µM) in test [5]; above 20 µg/mL in test [6]; 6.1 µg/mL (≈ 23.6 µM) in test [7]. In test [3], the lowest concentration to inhibit growth (MIC) was 12.5 µg/mL (≈ 48.4 µM).

As to `C/C(C=O)=C\CC/C(C)=C/Cc1cc(O)ccc1O` [ALLIODORIN], the IC50 in test [1] was above 20 µg/mL; in test [2], 10.3 µg/mL (≈ 39.6 µM); in test [4] it was 3.1 µg/mL (≈ 11.9 µM); in test [5], 14.1 µg/mL (≈ 54.2 µM); in test [6], 12 µg/mL (≈ 46.1 µM); in test [7] it was 2.2 µg/mL (≈ 8.45 µM). This molecule also registered an MIC in test [3] of 12.5 µg/mL (≈ 48 µM).

As for `CC(C)=CCCC1(C)C=Cc2cc(O)ccc2O1` (stereo not drawn) [CORDIACHROMENE A], the IC50 in test [1] is 11.2 µg/mL (≈ 45.8 µM); in test [2], above 20 µg/mL; in test [4], above 20 µg/mL; in test [5] it was above 50 µg/mL; in test [6], above 20 µg/mL; in test [7], above 20 µg/mL. Moreover, inhibition of growth in test [3] (MIC) required 12.5 µg/mL (≈ 51.2 µM).

In test [1], `C[C@@H]1[C@H](O)[C@@H](C)/C=C/C=C/C=C/C=C/C=C/C=C/C=C/[C@H](O[C@@H]2O[C@H](C)[C@@H](O)[C@H](N)[C@@H]2O)C[C@@H]2O[C@](O)(C[C@@H](O)C[C@@H](O)[C@H](O)CC[C@@H](O)C[C@@H](O)CC(=O)O[C@H]1C)C[C@H](O)[C@H]2C(=O)O` [AMPHOTERICIN B] came in with a 50% inhibitory concentration (IC50) of 0.08 µg/mL (≈ 0.0866 µM).

Consider `Cc1c2ccncc2c(C)c2c1[nH]c1ccccc12` [ELLIPTECINE], for which the 50% inhibitory concentration (IC50) in test [2] stood at 0.2 µg/mL (≈ 0.812 µM); in test [7], 0.3 µg/mL (≈ 1.22 µM).

Take `C=C[C@@]1(C)CC2=C(C[C@H]1C(=C)C)C(=O)C=CC2=O` [Cordiachrome C]: the IC50 in test [1] was 4.6 µg/mL (≈ 19 µM); in test [2], 1.8 µg/mL (≈ 7.43 µM); in test [4], 0.2 µg/mL (≈ 0.825 µM); in test [5] it was 1.4 µg/mL (≈ 5.78 µM); in test [6], 1.5 µg/mL (≈ 6.19 µM); in test [7], 0.2 µg/mL (≈ 0.825 µM). This molecule registered an MIC in test [3] of 1.5 µg/mL (≈ 6.19 µM).

In test [3], `NNC(=O)c1ccncc1` [ISONIAZID] registered an IC50 of 0.05 µg/mL (≈ 0.365 µM).

As to `C=C[C@]1(C)Cc2c(OC(=O)c3ccccc3)ccc(OC(=O)c3ccccc3)c2C[C@@H]1C(=C)C`, the IC50 in test [1] is above 20 µg/mL; in test [2], above 20 µg/mL; in test [4], above 20 µg/mL; in test [5], above 50 µg/mL; in test [6] it was above 20 µg/mL; in test [7], above 20 µg/mL. In test [3], this molecule returned an MIC of 200 µg/mL (≈ 442 µM).

Regarding `CO[C@H]1/C=C/O[C@@]2(C)Oc3c(C)c(O)c4c(O)c(c(/C=N/N5CCN(C)CC5)c(O)c4c3C2=O)NC(=O)/C(C)=C\C=C\[C@H](C)[C@H](O)[C@@H](C)[C@@H](O)[C@@H](C)[C@H](OC(C)=O)[C@@H]1C` [RIFAMPIN], 0.0047 µg/mL (≈ 0.00571 µM) corresponded to half-maximal inhibition in test [3] (IC50).

Turning to `C[C@H]1[C@@H](O)O[C@@H]2O[C@@]3(C)CC[C@H]4[C@H](C)CC[C@@H]1[C@@]24OO3` [ARTENIMOL], the IC50 in test [4] stood at 0.0012 µg/mL (≈ 0.00422 µM).

For `NC[C@H]1O[C@H](O[C@H]2[C@H](O)[C@@H](O[C@H]3O[C@H](CO)[C@@H](O)[C@H](N)[C@H]3O)[C@H](N)C[C@@H]2N)[C@H](O)[C@@H](O)[C@@H]1O` [KANAMYCIN], it took 2.5 µg/mL (≈ 5.16 µM) to reach half-maximal inhibition in test [3] (IC50).

Consider `C/C1=C/CC/C(C)=C/CC2=C(C1)C(=O)C=CC2=O` [GLOBIFERIN], for which the IC50 was above 20 µg/mL in test [1]; above 20 µg/mL in test [2]; 2.1 µg/mL (≈ 8.67 µM) in test [4]; above 50 µg/mL in test [5]; above 20 µg/mL in test [6]; 0.5 µg/mL (≈ 2.06 µM) in test [7]. This molecule also displayed an MIC in test [3] of 6.2 µg/mL (≈ 25.6 µM).

As to `C=C1CCC[C@@]2(C)CC3=C(C[C@@H]12)C(=O)C=CC3=O` [CORDIACHROME B], the IC50 in test [1] was found to be 7.7 µg/mL (≈ 31.8 µM); in test [2] it was 6.4 µg/mL (≈ 26.4 µM); in test [4] it was 1.5 µg/mL (≈ 6.19 µM); in test [5], 1.7 µg/mL (≈ 7.02 µM); in test [6] it was 6 µg/mL (≈ 24.8 µM); in test [7] it was 0.4 µg/mL (≈ 1.65 µM). Further, the MIC in test [3] worked out at 12.5 µg/mL (≈ 51.6 µM).

As to `C=C[C@]1(C)Cc2c(OC(C)=O)ccc(OC(C)=O)c2C[C@@H]1C(=C)C`, the IC50 was above 20 µg/mL in test [1]; 9.2 µg/mL (≈ 28 µM) in test [2]; 0.4 µg/mL (≈ 1.22 µM) in test [4]; 7.3 µg/mL (≈ 22.2 µM) in test [5]; 8.5 µg/mL (≈ 25.9 µM) in test [6]; 5.1 µg/mL (≈ 15.5 µM) in test [7]. The molecule further had an MIC in test [3] of 25 µg/mL (≈ 76.1 µM).
